In brackets after ≈: the same amount, converted by molar mass.
Columns and labels:
Staphylococcus aureus = experiment: Antimicrobial activity against Staphylococcus aureus after 24 hrs by tube dilution method; assay type: functional
Bacillus subtilis = experiment: Antimicrobial activity against Bacillus subtilis after 24 hrs by tube dilution method; assay type: functional
Method in brief: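 Serial dilutions in double-strength nutrient broth (I.P.) with ciprofloxacin as reference, tube dilution, incubated 37 °C for 24 h. MIC is the lowest concentration that inhibited growth.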

Escherichia coli = experiment: Antimicrobial activity against Escherichia coli after 24 hrs by tube dilution method; assay type: functional
Candida albicans = experiment: Antimicrobial activity against Candida albicans after 48 hrs by tube dilution method; assay type: functional
Aspergillus niger = experiment: Antimicrobial activity against Aspergillus niger after 7 days by tube dilution method; assay type: functional; conditions: 168 h
[1] = Cytotoxicity against cat CRFK cells assessed as cell viability by MTS assay; assay type: cell-based, Felis catus
Method in brief: (§1)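 Uninfected cultures were run in parallel with the antiviral assays. Viability was read by colorimetric formazan MTS assay.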

Felid alphaherpesvirus 1 = experiment: Antiviral activity against Feline herpesvirus 1 infected in cat CRFK cells assessed as inhibition of virus induced cytopathicity after 2 to 4 days by MTS assay; assay type: functional, organism-based; conditions: Felid alphaherpesvirus 1, CRFK
Feline coronavirus = experiment: Antiviral activity against Feline coronavirus infected in cat CRFK cells assessed as inhibition of virus induced cytopathicity after 2 to 4 days by MTS assay; assay type: functional, organism-based; conditions: Alphacoronavirus 1, CRFK
[2] = Cytotoxicity against human HEL cells assessed as altered cell morphology; assay type: cell-based
Method in brief: (§2)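 Uninfected cell cultures run alongside the antiviral assays, exposed to serial compound dilutions and incubated at 37 °C for 2–4 days. Toxicity was scored microscopically and reported as the minimum cytotoxic concentration (MCC), the lowest concentration causing a detectable change in normal cell morphology.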

Human alphaherpesvirus 1 [3] = experiment: Antiviral activity against Herpes simplex virus 1 KOS infected in HEL cells assessed as inhibition of virus induced cytopathicity after 2 to 4 days by MTS assay; assay type: functional, organism-based; conditions: Human alphaherpesvirus 1, KOS
Human alphaherpesvirus 2 = experiment: Antiviral activity against Herpes simplex virus 2 G infected in HEL cells assessed as inhibition of virus induced cytopathicity after 2 to 4 days by MTS assay; assay type: functional, organism-based; conditions: Human alphaherpesvirus 2, strain G
Vaccinia virus = experiment: Antiviral activity against Vaccinia virus infected in HEL cells assessed as inhibition of virus induced cytopathicity after 2 to 4 days by MTS assay; assay type: functional, organism-based; conditions: Orthopoxvirus vaccinia
[4] = system: Vesicular stomatitis virus; experiment: Antiviral activity against Vesicular stomatitis virus infected in HEL cells assessed as inhibition of virus induced cytopathicity after 2 to 4 days by MTS assay; assay type: functional, organism-based
Human alphaherpesvirus 1 [5] = experiment: Antiviral activity against thymidine kinase deficient acyclovir-resistant Herpes simplex virus 1 KOS infected in HEL cells assessed as inhibition of virus induced cytopathicity after 2 to 4 days by MTS assay; assay type: functional, organism-based; conditions: Human alphaherpesvirus 1, KOS
HeLa = experiment: Cytotoxicity against human HeLa cells assessed as cell viability by MTS assay; assay type: cell-based; conditions: hela; method in brief: as §1
[6] = Cytotoxicity against human HeLa cells assessed as altered cell morphology; assay type: cell-based; method in brief: as §2
[7] = system: Vesicular stomatitis virus; experiment: Antiviral activity against Vesicular stomatitis virus infected in human HeLa cells assessed as inhibition of virus induced cytopathicity by visual scoring of CPE; assay type: functional, organism-based
[8] = system: Vesicular stomatitis virus; experiment: Antiviral activity against Vesicular stomatitis virus infected in human HeLa cells assessed as inhibition of virus induced cytopathicity after 2 to 4 days by MTS assay; assay type: functional, organism-based
Coxsackievirus B4 [9] = experiment: Antiviral activity against coxsackievirus B4 infected in human HeLa cells assessed as inhibition of virus induced cytopathicity by visual scoring of CPE; assay type: functional, organism-based; conditions: Enterovirus B
Coxsackievirus B4 [10] = experiment: Antiviral activity against coxsackievirus B4 infected in human HeLa cells assessed as inhibition of virus induced cytopathicity after 2 to 4 days by MTS assay; assay type: functional, organism-based; conditions: Enterovirus B
[11] = system: Respiratory syncytial virus; experiment: Antiviral activity against Respiratory syncytial virus infected in human HeLa cells assessed as inhibition of virus induced cytopathicity by visual scoring of CPE; assay type: functional, organism-based
[12] = system: Respiratory syncytial virus; experiment: Antiviral activity against Respiratory syncytial virus infected in human HeLa cells assessed as inhibition of virus induced cytopathicity after 2 to 4 days by MTS assay; assay type: functional, organism-based
MDCK = experiment: Cytotoxicity against MDCK cells assessed as cell viability by MTS assay; assay type: cell-based, Canis lupus familiaris; conditions: dog, mdck; method in brief: as §1
[13] = Cytotoxicity against MDCK cells assessed as altered cell morphology; assay type: cell-based, Canis lupus familiaris; conditions: dog; method in brief: as §2
Influenza A virus [14] = experiment: Antiviral activity against Influenza A H3N2 virus subtype infected in MDCK cells assessed as inhibition of virus induced cytopathicity by visual scoring of CPE; assay type: functional, organism-based
Influenza A virus [15] = experiment: Antiviral activity against Influenza A H3N2 virus subtype infected in MDCK cells assessed as inhibition of virus induced cytopathicity after 2 to 4 days by MTS assay; assay type: functional, organism-based
Influenza B virus [16] = experiment: Antiviral activity against Influenza B virus infected in MDCK cells assessed as inhibition of virus induced cytopathicity by visual scoring of CPE; assay type: functional, organism-based
Influenza B virus [17] = experiment: Antiviral activity against Influenza B virus infected in MDCK cells assessed as inhibition of virus induced cytopathicity after 2 to 4 days by MTS assay; assay type: functional, organism-based
[18] = Cytotoxicity against african green monkey Vero cells assessed as altered cell morphology; assay type: cell-based; conditions: chlorocebus sabaeus; method in brief: as §2
Human respirovirus 3 = experiment: Antiviral activity against parainfluenza-3 virus infected in african green monkey Vero cells assessed as inhibition of virus induced cytopathicity after 2 to 4 days by MTS assay; assay type: functional, organism-based; conditions: Human respirovirus 3, Vero
[19] = system: Mammalian orthoreovirus 1; experiment: Antiviral activity against Reovirus 1 virus infected in african green monkey Vero cells assessed as inhibition of virus induced cytopathicity after 2 to 4 days by MTS assay; assay type: functional, organism-based; conditions: Mammalian orthoreovirus 1, Vero
Sindbis virus = experiment: Antiviral activity against Sindbis virus infected in african green monkey Vero cells assessed as inhibition of virus induced cytopathicity after 2 to 4 days by MTS assay; assay type: functional, organism-based
Coxsackievirus B4 [20] = experiment: Antiviral activity against Coxsackie virus B4 infected in african green monkey Vero cells assessed as inhibition of virus induced cytopathicity after 2 to 4 days by MTS assay; assay type: functional, organism-based; conditions: Enterovirus B
Punta Toro virus = experiment: Antiviral activity against Punta Toro virus infected in african green monkey Vero cells assessed as inhibition of virus induced cytopathicity after 2 to 4 days by MTS assay; assay type: functional, organism-based

Q: What does the source list for `CCCCCCCC/C=C/CCCCCCCC(=O)n1c(-c2ccc(S(=O)(=O)O)cc2)nc2ccccc21`?
A: MBC (Staphylococcus aureus): 12.5 mg/L (≈ 23.2 µM); MBC (Bacillus subtilis): 50 mg/L (≈ 92.8 µM); MBC (Escherichia coli): 3.12 mg/L (≈ 5.79 µM); MFC (Candida albicans): 50 mg/L (≈ 92.8 µM); MFC (Aspergillus niger): > 50 mg/L; CC50 ([1]; crfk): > 100 mg/L; EC50 (Felid alphaherpesvirus 1): > 100 mg/L; EC50 (Feline coronavirus): > 100 mg/L; MCC [2]: > 100 µg/mL; EC50 (Human alphaherpesvirus 1 [3]): > 100 mg/L; EC50 (Human alphaherpesvirus 2): > 100 mg/L; EC50 (Vaccinia virus): > 100 mg/L; EC50 [4]: > 100 mg/L; EC50 (Human alphaherpesvirus 1 [5]): > 100 mg/L; CC50 (HeLa): > 100 mg/L; MCC [6]: > 100 µg/mL; EC50 [7]: > 100 mg/L; EC50 [8]: > 100 mg/L; EC50 (Coxsackievirus B4 [9]): > 100 mg/L; EC50 (Coxsackievirus B4 [10]): > 100 mg/L; EC50 [11]: > 100 mg/L; EC50 [12]: > 100 mg/L; CC50 (MDCK): > 100 mg/L; MCC [13]: > 100 µg/mL; EC50 (Influenza A virus [14]): > 100 mg/L; EC50 (Influenza A virus [15]): > 100 mg/L; EC50 (Influenza B virus [16]): > 100 mg/L; EC50 (Influenza B virus [17]): > 100 mg/L; MCC [18]: > 100 µg/mL; EC50 (Human respirovirus 3): > 100 mg/L; EC50 [19]: > 100 mg/L; EC50 (Sindbis virus): > 100 mg/L; EC50 (Coxsackievirus B4 [20]): > 100 mg/L; EC50 (Punta Toro virus): > 100 mg/L

Q: For `Cc1ccc(S(=O)(=O)n2c(-c3ccc(S(=O)(=O)O)cc3)nc3ccccc32)cc1`, which MBC (Staphylococcus aureus) is on record?
A: 6.25 mg/L (≈ 14.6 µM)

Q: And the MBC (Bacillus subtilis)?
A: 12.5 mg/L (≈ 29.2 µM)

Q: What about the MBC (Escherichia coli) of the same molecule?
A: 12.5 mg/L (≈ 29.2 µM)

Q: What about the MFC (Candida albicans) of the same molecule?
A: 50 mg/L (≈ 117 µM)

Q: What about the MFC (Aspergillus niger) of the same molecule?
A: > 50 mg/L

Q: And the CC50 ([1]; crfk)?
A: > 100 mg/L

Q: And the EC50 (Felid alphaherpesvirus 1)?
A: > 100 mg/L

Q: What about the EC50 (Feline coronavirus) of the same molecule?
A: > 100 mg/L

Q: And the MCC [2]?
A: > 100 µg/mL

Q: What about the EC50 (Human alphaherpesvirus 1 [3]) of the same molecule?
A: > 100 mg/L

Q: And the EC50 (Human alphaherpesvirus 2)?
A: > 100 mg/L

Q: What about the EC50 (Vaccinia virus) of the same molecule?
A: > 100 mg/L

Q: And the EC50 [4]?
A: > 100 mg/L

Q: And the EC50 (Human alphaherpesvirus 1 [5])?
A: > 100 mg/L

Q: What about the CC50 (HeLa) of the same molecule?
A: > 100 mg/L

Q: What about the MCC [6] of the same molecule?
A: > 100 µg/mL

Q: What about the EC50 [7] of the same molecule?
A: > 100 mg/L

Q: What about the EC50 [8] of the same molecule?
A: > 100 mg/L

Q: And the EC50 (Coxsackievirus B4 [9])?
A: > 100 mg/L

Q: What about the EC50 (Coxsackievirus B4 [10]) of the same molecule?
A: > 100 mg/L

Q: What about the EC50 [11] of the same molecule?
A: > 100 mg/L

Q: What about the EC50 [12] of the same molecule?
A: > 100 mg/L

Q: And the CC50 (MDCK)?
A: > 100 mg/L

Q: And the MCC [13]?
A: > 100 µg/mL

Q: What about the EC50 (Influenza A virus [14]) of the same molecule?
A: > 100 mg/L

Q: And the EC50 (Influenza A virus [15])?
A: > 100 mg/L

Q: And the EC50 (Influenza B virus [16])?
A: > 100 mg/L

Q: And the EC50 (Influenza B virus [17])?
A: > 100 mg/L

Q: What about the MCC [18] of the same molecule?
A: > 100 µg/mL

Q: What about the EC50 (Human respirovirus 3) of the same molecule?
A: > 100 mg/L

Q: And the EC50 [19]?
A: 100 mg/L (≈ 233 µM)

Q: What about the EC50 (Sindbis virus) of the same molecule?
A: > 250 mg/L

Q: What about the EC50 (Coxsackievirus B4 [20]) of the same molecule?
A: > 100 mg/L

Q: And the EC50 (Punta Toro virus)?
A: > 100 mg/L

Q: Which results are given for `O=c1[nH]c(=O)n([C@H]2C[C@H](O)[C@@H](CO)O2)cc1/C=C/Br` [BRIVUDINE]?
A: MCC [2]: > 250 µg/mL; EC50 (Vaccinia virus): 112 mg/L (≈ 336 µM); EC50 (Human alphaherpesvirus 1 [5]): > 250 mg/L

Q: Which MCC [2] does the source give for `Nc1ccn(C[C@@H](CO)OCP(=O)(O)O)c(=O)n1.O.O` [CIDOFOVIR] here?
A: > 250 µg/mL

Q: What about the EC50 (Human alphaherpesvirus 1 [3]) of the same molecule?
A: 0.4 mg/L

Q: And the EC50 (Human alphaherpesvirus 2)?
A: 0.2 mg/L

Q: And the EC50 (Vaccinia virus)?
A: > 250 mg/L

Q: And the EC50 (Human alphaherpesvirus 1 [5])?
A: > 250 mg/L

Q: Which CC50 ([1]; CRFK cells, read-out: CC50) does the source give for `Nc1nc2c(ncn2COC(CO)CO)c(=O)[nH]1` [GANCICLOVIR] here?
A: > 100 mg/L

Q: And the EC50 (Felid alphaherpesvirus 1)?
A: > 100 mg/L

Q: And the EC50 (Feline coronavirus)?
A: 1.7 mg/L (≈ 6.66 µM)

Q: What about the MCC [2] of the same molecule?
A: > 100 µg/mL

Q: What about the EC50 (Human alphaherpesvirus 1 [3]) of the same molecule?
A: 0.03 mg/L (≈ 0.118 µM)

Q: What about the EC50 (Human alphaherpesvirus 2) of the same molecule?
A: 0.03 mg/L (≈ 0.118 µM)

Q: And the EC50 (Human alphaherpesvirus 1 [5])?
A: 58 mg/L (≈ 227 µM)

Source: ChEMBL document CHEMBL1629526, “4-[1-(Substituted aryl/alkyl carbonyl)-benzoimidazol-2-yl]-benzenesulfonic acids: synthesis, antimicrobial activity, QSAR studies, and antiviral evaluation” (Eur J Med Chem, 2010)
